Measured values reported in ChEMBL document CHEMBL1759894, “Synthesis and SAR investigations of novel 2-arylbenzimidazole derivatives as melanin-concentrating hormone receptor 1 (MCH-R1) antagonists” (Bioorg Med Chem Lett, 2011).
Blank lines part the entries; values can stand above or below the compound they belong to.

Columns and labels:
[1] = Metabolic stability in human liver microsomes after 30 mins; type: ADME, Microsome; conditions: read-out: Stability
Rattus norvegicus = experiment: Volume of distribution at steady state in rat at 10 mg/kg, iv and po; type: ADME, organism-based; design: dose 10 mg/kg, route oral; conditions: in vivo
How it was run: (§1)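 Rats received 10 mg/kg by both intravenous and oral routes, n = 3.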

[2] = Plasma concentration in rat at 10 mg/kg, po at 3 hrs; type: ADME, organism-based; design: dose 10 mg/kg, route oral
How it was run: (§2)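 SD rats were given 10 mg/kg orally, and concentrations were measured 3 h after dosing. Values are means of n = 3 rats.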

[3] = Clearance in rat at 10 mg/kg, iv; type: ADME, organism-based; design: dose 10 mg/kg, route intravenous; conditions: in vivo; how it was run: as §1
[4] = Drug level in rat brain at 10 mg/kg, po at 3 hrs; type: ADME, organism-based; design: dose 10 mg/kg, route oral; conditions: read-out: Drug uptake; how it was run: as §2
[5] = Oral bioavailability in rat at 10 mg/kg; type: ADME, organism-based; conditions: in vivo; how it was run: as §1
[6] = biological target: Voltage-gated inwardly rectifying potassium channel KCNH2 (Homo sapiens, UniProt Q12809); experiment: Inhibition hERG by patch clamp method
[7] = Metabolic stability in rat liver microsomes after 30 mins; type: ADME, Microsome; conditions: read-out: Stability
[8] = Half life in rat at 10 mg/kg, iv and po; type: ADME, organism-based; design: dose 10 mg/kg, route oral; conditions: in vivo; how it was run: as §1
[9] = biological target: Melanin-concentrating hormone receptor 1 (Homo sapiens, UniProt Q99705); experiment: Displacement of Eu-labeled MCH from human MCH-R1 expressed in CHO by time-resolved fluorometric assay
How it was run: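 Competitive binding on membranes from CHO cells expressing human MCH-R1, with Eu-labeled MCH as tracer and time-resolved fluorometric read-out. IC50 values are means of at least two measurements.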

Melanin-concentrating hormone receptor 1, sequence (Q99705 whole entry): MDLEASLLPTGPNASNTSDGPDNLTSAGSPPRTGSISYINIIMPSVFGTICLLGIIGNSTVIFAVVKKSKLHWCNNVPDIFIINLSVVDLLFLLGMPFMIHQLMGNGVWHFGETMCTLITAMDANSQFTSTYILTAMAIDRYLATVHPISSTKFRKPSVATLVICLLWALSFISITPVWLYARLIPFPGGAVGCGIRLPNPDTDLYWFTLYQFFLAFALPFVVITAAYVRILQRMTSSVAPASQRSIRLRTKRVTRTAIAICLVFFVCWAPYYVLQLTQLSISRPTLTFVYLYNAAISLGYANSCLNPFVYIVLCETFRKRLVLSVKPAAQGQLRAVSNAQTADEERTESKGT
Voltage-gated inwardly rectifying potassium channel KCNH2, sequence (Q12809 whole entry): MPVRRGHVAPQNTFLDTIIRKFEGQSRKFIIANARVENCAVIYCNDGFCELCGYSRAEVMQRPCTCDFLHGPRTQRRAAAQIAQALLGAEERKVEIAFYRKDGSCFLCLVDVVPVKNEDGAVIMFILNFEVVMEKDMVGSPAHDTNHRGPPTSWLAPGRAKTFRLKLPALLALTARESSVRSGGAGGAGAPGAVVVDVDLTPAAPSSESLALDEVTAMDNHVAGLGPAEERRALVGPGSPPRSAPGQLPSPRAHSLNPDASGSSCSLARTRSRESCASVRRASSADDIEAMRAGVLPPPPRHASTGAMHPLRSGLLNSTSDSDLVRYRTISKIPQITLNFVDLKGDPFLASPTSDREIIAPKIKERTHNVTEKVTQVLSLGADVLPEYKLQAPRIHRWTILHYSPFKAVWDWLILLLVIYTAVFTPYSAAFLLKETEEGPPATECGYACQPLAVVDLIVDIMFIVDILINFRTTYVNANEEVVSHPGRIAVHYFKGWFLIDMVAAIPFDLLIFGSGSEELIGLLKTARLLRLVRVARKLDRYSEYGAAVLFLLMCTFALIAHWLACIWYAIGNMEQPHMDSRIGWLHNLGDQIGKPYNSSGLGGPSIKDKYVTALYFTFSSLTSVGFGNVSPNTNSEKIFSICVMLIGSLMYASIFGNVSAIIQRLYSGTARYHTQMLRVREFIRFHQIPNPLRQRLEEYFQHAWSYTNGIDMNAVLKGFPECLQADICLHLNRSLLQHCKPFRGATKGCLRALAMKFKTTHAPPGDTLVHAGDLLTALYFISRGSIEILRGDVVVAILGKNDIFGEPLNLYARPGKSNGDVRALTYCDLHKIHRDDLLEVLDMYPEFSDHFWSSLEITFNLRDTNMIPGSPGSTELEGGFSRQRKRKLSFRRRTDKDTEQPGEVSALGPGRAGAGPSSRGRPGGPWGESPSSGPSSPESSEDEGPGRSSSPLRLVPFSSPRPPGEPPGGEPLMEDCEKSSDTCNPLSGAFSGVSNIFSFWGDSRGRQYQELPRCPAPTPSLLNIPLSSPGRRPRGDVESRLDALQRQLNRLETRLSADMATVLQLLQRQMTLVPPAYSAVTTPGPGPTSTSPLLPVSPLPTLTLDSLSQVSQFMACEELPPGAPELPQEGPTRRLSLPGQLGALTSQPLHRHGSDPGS

SMILES: CC(=O)Nc1cccc(C2CCN(CCCn3c(-c4ccc(Cl)cc4)nc4ccccc43)CC2)c1
remaining at 0.5 h [1]: 97%
Vdss (Rattus norvegicus): 6 L/kg
concentration at 3 h [2]: 420 ng/mL
clearance [3]: 28.3 mL/min/kg
concentration at 3 h [4]: 160 ng/g
bioavailability [5]: 99%
IC50 [6]: 3 nM
remaining at 0.5 h [7]: 98%
half-life [8]: 4.3 h

SMILES: CC(=O)Nc1ccccc1C1CCN(CCCn2c(-c3ccc(Cl)cc3)nc3ccccc32)CC1
IC50 [9]: > 6000 nM

SMILES: CC(=O)Nc1cccc(C2CCN(CCn3c(-c4ccccc4)nc4ccccc43)CC2)c1
IC50 [9]: 10000 nM

SMILES: Cc1ccc(C(=O)Nc2cccc(C3CCN(CCCn4c(-c5ccc(Cl)cc5)nc5ccccc54)CC3)c2)cc1
IC50 [9]: 300 nM

SMILES: CC(=O)Nc1ccc(C2CCN(CCCn3c(-c4ccc(Cl)cc4)nc4ccccc43)CC2)cc1
IC50 [9]: 5380 nM

Continued, values first:

IC50 [9]: 30 nM
SMILES: CC(=O)Nc1cccc(C2CCN(CCCn3c(-c4cccc(C(F)(F)F)c4)nc4ccccc43)CC2)c1

IC50 [9]: 50 nM
SMILES: CC(=O)Nc1cccc(C2CCN(CCCn3c(-c4ccccc4C(F)(F)F)nc4ccccc43)CC2)c1

IC50 [9]: 60 nM
SMILES: CC(=O)Nc1cccc(C2CCN(CCCn3c(-c4ccc(C(C)C)cc4)nc4ccccc43)CC2)c1

IC50 [9]: 32 nM
SMILES: CCc1ccc(-c2nc3ccccc3n2CCCN2CCC(c3cccc(NC(C)=O)c3)CC2)cc1
